For this data set, the system named is MS2 coat protein. Put plainly: apparent Kd, MS2 coat protein; higher = weaker binding; RNA-MaP array; FMN 200 µM where present. The method, boiled down:
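Stalled E. coli RNA polymerase transcribed each design on Illumina sequencing-chip clusters. The clusters were titrated with SNAP-549-labelled MS2 coat protein, starting at 0.7 or 1.5 nM and doubling up to 3 µM, first without ligand and then with constant ligand, in 100 mM Tris-HCl pH 7.5, 80 mM KCl, 4 mM MgCl2, BSA, DTT, yeast tRNA and Tween-20. Green signal was normalised to red-channel RNA signal and to the control-cluster median Fmax. The apparent Kd is the median of filtered binding-curve fits made for each cluster.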

Setting [1] is: designed as: OFF switch for flavin mononucleotide, no ligand.
Where [2] appears, read: ligand present: flavin mononucleotide, designed as: OFF switch for flavin mononucleotide.
The mark [3] stands for this setting: designed as: ON switch for flavin mononucleotide, no ligand.
The mark [4] stands for this setting: ligand present: flavin mononucleotide, designed as: ON switch for flavin mononucleotide.

A word on the apparent Kd: it is a dissociation constant that holds for the conditions of the assay. In the case of “CCGGCUUACUAGGAUAUAGGAGUCGAUAGACACCUAGAAGGAGUAACAUGAGGAUCACCCAUGUGUCCUACCGG”, the “apparent Kd” value reads like this: under setting [1], 22.1 nM; under setting [2], 86 nM.
Taken in the same sequence, the figures for “UUUGAAUAAGUGAGGAUAUACUGUUAGUAUUGAUUGUAGAAGGUACAUGAGGAUCACCCAUGUUUAGUAUUUAU” were 16.3 nM and 15.9 nM.
Regarding “AAGUUUGUACGAGGAUAUCAGUUGUUUCUAAAUUCAACAUGAGGAUCACCCAUGUAGCAAUGGAGUGAGAAGGCGUGUGGGCAA”, the “apparent Kd” value was found to be 457 nM under setting [3] and 240 nM under setting [4].
Taken in the same sequence, the figures for “UUGGUUGUCGUAGGAUAUGUAGGAUAUUCCUACAUGAGGAUCACCCAUGUUCGCAUGGAAGAAGGACGGAAGGACGAUGACCAU” were 317 nM and 109 nM.
In the case of “UGCUAGGACCUAGGAUAUCCUGGGUUGGUGGUGCUUGAUGACCGGACAUGAGGAUCACCCAUGUAGGAGAAGGAGGUUGUUAAG”, the “apparent Kd” value reads like this: under setting [1], 61.2 nM; under setting [2], 100 nM.
For “UGUUGUUGAUAGGAUAUACUUGUAGGAGUUGUAGUAGAAGGAUCUACAUGAGGAUCACCCAUGUAGGAGUGAGU”, the “apparent Kd” value by setting is: under setting [1], 17.5 nM; under setting [2], 17.2 nM.
In the same order, the values of “CGAUAGUGUAGUUAUCCGUAGCGAACAUGAGGAUCACCCAUGUAGGAUAUGUUACUAAACUAGUAACAGAAGGGCGUGAGUCUU” are 30.2 nM and 30.6 nM.
On to “UCGUUUAUACAAGGAUAUCAAUUAUAGCUAAAUUCAACAUGAGGAUCACCCAUGUAACUAUGGAGUGAGAAGGUGUAAUGGCUU”, for which the “apparent Kd” value is, setting by setting: under setting [3], 116 nM; under setting [4], 310 nM.
Taken in the same sequence, the figures for “AGAGACCUCACAGGAUAUGCUGGACUUUGUCCAGCAGAAGGGUGAAAACAUGAGGAUCACCCAUGUAUGGUCUCCAAAUUUAAG” were 182 nM and 13.5 nM.
Regarding “GGAAAUUAGCAAGGAUAUCGGCUCACUAUAACUUUAUGCCCUAGGACAUGAGGAUCACCCAUGUACGAGAAGGUGCUAACUACA”, the “apparent Kd” value came out at 28.9 nM under setting [1] and 30.7 nM under setting [2].
Taken in the same sequence, the figures for “UGCAUGUUAGGAUAUGUUGUUGCGGGCGUACGCUCUCGACCACAGAAGGAACAUGAGGAUCACCCAUGUACCUC” were 20.3 nM and 88.8 nM.
With “CGAUAUUAUGUCAGGAUAUACAUUGCGAAAGCAAUGUAGAAGGGACAUGAGGAUCACCCAUGUCCUAACUAUCG”, the “apparent Kd” value reads like this: under setting [1], 12.5 nM; under setting [2], 14.2 nM.
“CAAUUGGCACAGAAGGGUGACAUGAGGAUCACCCAUGUAGCGUGGCACUCAGGAGAAGCCACGCCACAGGAUAUGUGCCGGCAC”: the “apparent Kd” value by setting is: under setting [3], 73.6 nM; under setting [4], 37.1 nM.
Consider “GGAGCAUAUGUCAGGAUAUCGUGGUCGAUAGAUCACGAGAAGGGACAUGAGGAUCACCCAUGUCAGUCCGCUCC”, for which the “apparent Kd” value amounted to 14.3 nM under setting [1] and 20.7 nM under setting [2].
In the same order, the values of “GCCUUAUCCGUCAGGAUAUACAUUUUUUAGUUGUUGUAGAAGGGACAUGAGGAUCACCCAUGUACAUUACAUUG” are 21.1 nM and 21.8 nM.
Taken in the same sequence, the figures for “GGCAAUAACGAGGAUAUCGUAUCGGAAACGAUACGAGAAGGUGUAACAUGAGGAUCACCCAUGUUCCUUAAGCC” were 24.9 nM and 26.6 nM.
With “GGAUCGAGUGUGAGGAUAUGCUGGUCCUUGGAUCAGCAGAAGGCACAUGAGGAUCACCCAUGUGUUCCCGGUCC”, the “apparent Kd” value reads like this: under setting [1], 48.9 nM; under setting [2], 577 nM.
Consider “AUUACAUGAGGAUCACCCAUGUACAGAACGUUUCAUUACAGUGAGGAUAUACGAAAUGUAGGAGCGUAGAAGGCACUGGGUACA”, for which the “apparent Kd” value reads like this: under setting [3], 129 nM; under setting [4], 40.1 nM.
For “UUUUUGUCAGGAUAUCGUGCAUACAACGAAAGUUCUAUGUGCGAGAAGGGACAUGAGGAUCACCCAUGUUACGG”, the “apparent Kd” value by setting is: under setting [1], 109 nM; under setting [2], 371 nM.
On to “UGGUACAUGGGAGGAUAUGGGACAUGAGGAUCACCCAUGUGAAAAUUAAAUAUGCCGAGAGGCAACUAGAAGGCCCAUGUACCU”, for which the “apparent Kd” value is, setting by setting: under setting [3], 29.9 nM; under setting [4], 14.9 nM.
In the same order, the values of “GUAGCAUACCGAGGAUAUUCAUACCGUAAACGGACAUGAGGAUCACCCAUGUGGCGAAAGCCUUGGGAGAAGGCGGAAUGCUAC” are 556 nM and 30.5 nM.
Turning to “GAGGUACGAGGAUAUACAUAGAUACAGACACAUGUUCAAGUACAUGAGGAUCACCCAUGUAGAAGGCGUAUAUC”, the “apparent Kd” value runs as follows: under setting [1], 30.1 nM; under setting [2], 44.9 nM.
With “GGAGAUACAUGAGGAUCACCCAUGUAGGAUAUAUAGUAUAUAUAUAGCGAAAGCUAUAUAUAUAUAUAGAAGGGCGUACACACC”, the “apparent Kd” value reads like this: under setting [1], 7.67 nM; under setting [2], 8.02 nM.
In the same order, the values of “CAGUCUACAGGAUAUACAUGAGGAUCACCCAUGUGUAUCAACCUUCUGUGAUCCUCAUGUAGAAGGGUAGACUG” are 13.5 nM and 10.9 nM.
“AAUGUCAGAAAGGAUAUGUAACUUGUAACUGUGACAGAAGGUUCGACAUGAGGAUCACCCAUGUUGAUCCAGGU”: the “apparent Kd” value under setting [1] came to 14.1 nM and the “apparent Kd” value under setting [2] turned out to be 26.4 nM.
For the sequence “UGUUGUAUUACAGGAUAUCUAUUAUUGUUAUUUAGAGAAGGGUAUUCACAUGAGGAUCACCCAUGUAUAUACGAGGAAGUUGUG”, the “apparent Kd” value runs as follows: under setting [3], 54.7 nM; under setting [4], 55.3 nM.
As to “GUGUAGAGAGGAUAUACAUGAGGAUCACCCAUGUGAAUAAGAUAGAAUAAGAUAAAGUGUAGAAGGUUUAGUGU”, the “apparent Kd” value is, setting by setting: under setting [1], 43 nM; under setting [2], 34.2 nM.
As for “ACAAAUUCUGACAUGAGGAUCACCCAUGUUAGAUUGUUAUGUCAGGAUAUUAUCUGGCAACCAGAUGAGAAGGGACGAUUUGUG”, the “apparent Kd” value under setting [3] was 10.6 nM and the “apparent Kd” value under setting [4] was 7.15 nM.
With “UCGUUGUCAGGAUAUCGUUAAUUUAAUUGUUUGUAUUAGUUCGAGAAGGGACAUGAGGAUCACCCAUGUUUGUU”, the “apparent Kd” value was found to be 57.2 nM under setting [1] and 154 nM under setting [2].
For “UUGGACGUCGUAGGAUAUGUAGGAUAUUCCUACAUGAGGAUCACCCAUGUUGACAUGGAAGAAGGACAGACGGACGAUGUCCAU”, the “apparent Kd” value is, setting by setting: under setting [3], 337 nM; under setting [4], 8.52 nM.
Regarding “ACGUAUCUAGGAUAUACGCUGGGUACUAUUCUCAAGUCAAGACAUGAGGAUCACCCAUGUAGAAGGAGAAGCAA”, the “apparent Kd” value came to 41 nM under setting [1] and 98.4 nM under setting [2].
Regarding “UGUUGUAUUACAGGAUAUCUAAUAUUUUUAUUUAGAGAAGGGUAUUCACAUGAGGAUCACCCAUGUAUAUACGAGGAAGUUGUG”, the “apparent Kd” value runs as follows: under setting [3], 34.3 nM; under setting [4], 38.1 nM.
Regarding “UGCAUGUAGGAGAAGGAGGACUUCAUGAGGAUCACCCAUGUGUUAGGACUUAGGAUAUUUGACGACAUGAGGAUCACCCAUGUG”, the “apparent Kd” value runs as follows: under setting [3], 80.1 nM; under setting [4], 71.9 nM.
Take “CCUGGUUGGUAAGGAUAUCCUACACUGUUCUGACCCGUGCAAGCUACAUGAGGAUCACCCAUGUGGGAGAAGGUGCGUCAACGC”: the “apparent Kd” value is 12.6 nM under setting [1] and 11.7 nM under setting [2].
In the same order, the values of “UGUCGGAGGAGAGGAUAUUACAUGAGGAUCACCCAUGUAUGAACCAAUAGCUGGAAACAGCAAUGUAAGAAGGCUGCUCCGACA” are 8.17 nM and 81.4 nM.
For “UUGAGGUCAGGAUAUGCAUGGCGGGACUUGCGUCGUGGCGUGGAGAAGGGACAUGAGGAUCACCCAUGUGGAGA”, the “apparent Kd” value was found to be 83.5 nM under setting [1] and 81.6 nM under setting [2].
In the case of “CAGCUACCCAGUAUGGGUAUUUGUACAGAAGGCCAGGUACAUGAGGAUCACCCAUGUAAAGAUAUGGAGGAUAUGUUAGUGUAU”, the “apparent Kd” value was found to be 22.1 nM under setting [3] and 6.86 nM under setting [4].
For the sequence “AAAAUACAUGAGGAUCACCCAUGUUAGGAUAUCCAAGGUCUAACCCUCAGGGUUAGACGGAGAAGGGAUGUGGU”, the “apparent Kd” value is, setting by setting: under setting [1], 60.8 nM; under setting [2], 61.6 nM.
Consider “AAAUGGAACUAAGGAUAUCUGUAUUUUGUUGAAACAUGAGGAUCACCCAUGUUCAUGAAAUUAUAGGAGAAGGUAGAUCCAUAA”, for which the “apparent Kd” value under setting [3] was 4.51 nM and the “apparent Kd” value under setting [4] was found to be 4.6 nM.
Turning to “GAGUAGAUCCGAGGAUAUACAAUCCGGAAACGGUACAUGAGGAUCACCCAUGUAGAAGGCGGAUCUACAGGUACUAAAGUACCG”, the “apparent Kd” value by setting is: under setting [1], 5.99 nM; under setting [2], 9.24 nM.
Taken in the same sequence, the figures for “GUCAGCUCGUGAGGAUAUACAUGUGCUGGAGACAGCACUAUUGUGUUCACAUGAGGAUCACCCAUGUAGAAGGCACGAGCUGAU” were 18.3 nM and 85.5 nM.
Turning to “GGUGCACGCACAGGAUAUCCGGCGGAGCUCGUCGGAGAAGGGUGACAUGAGGAUCACCCAUGUACGUGCAACUCGGUUUGAGAG”, the “apparent Kd” value was 22.4 nM under setting [3] and 48.9 nM under setting [4].
For the sequence “UCACGGGUUUGAGGAUAUAUUAUUAUUAUUUAAAUAGAAGGCAAAGAAAUUGUUAUUUCACUAUACAUGAGGAUCACCCAUGUU”, the “apparent Kd” value was 25.4 nM under setting [1] and 23.4 nM under setting [2].
Taken in the same sequence, the figures for “GUAGUGUAUGUAGGAUAUGUGAACGAAACGUUCACAGAAGGACAUGAGGAUCACCCAUGUAUUACAGUCAGCAAUCUGACUGUU” were 25.7 nM and 107 nM.
As for “ACAUGAGGAUCACCCAUGUAUACAUAGGAUAUUGGUGAUCAGGCAUGUUAUACAGGAUAUGUCUGCGAGAAGGAUGCACGUUGC”, the “apparent Kd” value was found to be 680 nM under setting [3] and 476 nM under setting [4].
In the case of “GCUAGGCAUGUCAGGAUAUGCUGAACCUUGGUUCAGCAGAAGGGACAUGAGGAUCACCCAUGUGCCAACCUAGC”, the “apparent Kd” value by setting is: under setting [1], 57.4 nM; under setting [2], 613 nM.
“GGAGCACACAUUAACAUGAGGAUCACCCAUGUCAAAAGACAUGAGGAUAUGGAUCCGAAAAGGAUCCAGAAGGCAUCGUGCUCC”: the “apparent Kd” value is 413 nM under setting [3] and 24.7 nM under setting [4].
In the case of “GUCAGAAGUGCAGGAUAUGCUGAGGCAUUCGCGGCAGAAGGGCACAUGAGGAUCACCCAUGUAGCCGGGUAUUGUACCUUAUCA”, the “apparent Kd” value by setting is: under setting [1], 6.36 nM; under setting [2], 9.16 nM.

The values above are taken from the EternaBench riboswitch data.
